Measurements from ChEMBL document CHEMBL4689842, “EUbOPEN Chemogenomics Library wave 1” (2021).

System: HEK-293T
Test: Multiplex assay against HEK293T;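 as to Population Tubulin-Different-Phenotype (%): share of the cells with healthy nuclei that show this phenotype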
Format: toxicity, cell-based
Details: human
In short: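 Imaging took place on a CQ1 microscope at 37°C and 5% CO2 once compound had been added to live cells stained at seeding with Hoechst33342, BioTracker Green Microtubule Cytoskeleton Dye, MitoTracker Red and Annexin V Alexa Fluor 680. CellPathfinder machine-learning gating classed cells as Hoechst high-intensity objects or normal cells, classed normal cells as having healthy, pyknosed or fragmented nuclei, and classed pyknosed cells as mitotic or apoptotic. Tubulin, mitochondrial-mass and membrane-permeability phenotypes are per cents of the healthy-nucleus cells.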

[1] = 12 h, 1 µM, compound concentration 1 uM, replicate 1
[2] = 12 h, 1 µM, compound concentration 1 uM, replicate 2
[3] = 12 h, 10 µM, compound concentration 10 uM, replicate 1
[4] = 12 h, 10 µM, compound concentration 10 uM, replicate 2
[5] = 24 h, 1 µM, compound concentration 1 uM, replicate 1
[6] = 24 h, 1 µM, compound concentration 1 uM, replicate 2
[7] = 24 h, 10 µM, compound concentration 10 uM, replicate 1
[8] = 24 h, 10 µM, compound concentration 10 uM, replicate 2
[9] = 48 h, 1 µM, compound concentration 1 uM, replicate 1
[10] = 48 h, 1 µM, compound concentration 1 uM, replicate 2
[11] = 48 h, 10 µM, compound concentration 10 uM, replicate 1
[12] = 48 h, 10 µM, compound concentration 10 uM, replicate 2

Structure (SMILES): Cc1csc2c(N[C@@H](C)CN3CCN(S(=O)(=O)c4ccc(Cl)c(Cl)c4)CC3)ncnc12
- Population Apoptotic (%) [1]: 58%
- Population Fragmented Nuclei (%) [1]: 12%
- Population Healthy Nuclei (%) [1]: 16%
- Population Hoechst High Intensity Objects (%) [1]: 19%
- Population Membrane Permeable-Phenotype (%) [1]: 6%
- Population Mitochondria Different-Phenotype (%) [1]: 96%
- Population Mitotic Cells (%) [1]: 41%
- Population Normal (%) [1]: 80%
- Population Pyknosed Nuclei (%) [1]: 71%
- Population Tubulin-Different-Phenotype (%) [1]: 93%
- Total Cell Count [1]: 223
- Population Apoptotic (%) [2]: 27%
- Population Fragmented Nuclei (%) [2]: 5%
- Population Healthy Nuclei (%) [2]: 29%
- Population Hoechst High Intensity Objects (%) [2]: 13%
- Population Membrane Permeable-Phenotype (%) [2]: 14%
- Population Mitochondria Different-Phenotype (%) [2]: 47%
- Population Mitotic Cells (%) [2]: 72%
- Population Normal (%) [2]: 86%
- Population Pyknosed Nuclei (%) [2]: 64%
- Population Tubulin-Different-Phenotype (%) [2]: 64%
- Total Cell Count [2]: 135
- Population Apoptotic (%) [3]: 79%
- Population Fragmented Nuclei (%) [3]: 9%
- Population Healthy Nuclei (%) [3]: 5%
- Population Hoechst High Intensity Objects (%) [3]: 11%
- Population Membrane Permeable-Phenotype (%) [3]: 20%
- Population Mitochondria Different-Phenotype (%) [3]: 90%
- Population Mitotic Cells (%) [3]: 20%
- Population Normal (%) [3]: 88%
- Population Pyknosed Nuclei (%) [3]: 84%
- Population Tubulin-Different-Phenotype (%) [3]: 80%
- Total Cell Count [3]: 197
- Population Apoptotic (%) [4]: 80%
- Population Fragmented Nuclei (%) [4]: 5%
- Population Healthy Nuclei (%) [4]: 11%
- Population Hoechst High Intensity Objects (%) [4]: 8%
- Population Membrane Permeable-Phenotype (%) [4]: 9%
- Population Mitotic Cells (%) [4]: 19%
- Population Normal (%) [4]: 91%
- Population Pyknosed Nuclei (%) [4]: 83%
- Population Tubulin-Different-Phenotype (%) [4]: 68%
- Total Cell Count [4]: 206
- Population Apoptotic (%) [5]: 57%
- Population Fragmented Nuclei (%) [5]: 16%
- Population Healthy Nuclei (%) [5]: 21%
- Population Hoechst High Intensity Objects (%) [5]: 18%
- Population Membrane Permeable-Phenotype (%) [5]: 4%
- Population Mitochondria Different-Phenotype (%) [5]: 93%
- Population Mitotic Cells (%) [5]: 42%
- Population Normal (%) [5]: 81%
- Population Pyknosed Nuclei (%) [5]: 62%
- Population Tubulin-Different-Phenotype (%) [5]: 90%
- Total Cell Count [5]: 244
- Population Apoptotic (%) [6]: 35%
- Population Fragmented Nuclei (%) [6]: 10%
- Population Healthy Nuclei (%) [6]: 28%
- Population Hoechst High Intensity Objects (%) [6]: 7%
- Population Membrane Permeable-Phenotype (%) [6]: 8%
- Population Mitochondria Different-Phenotype (%) [6]: 44%
- Population Mitotic Cells (%) [6]: 64%
- Population Normal (%) [6]: 92%
- Population Pyknosed Nuclei (%) [6]: 61%
- Population Tubulin-Different-Phenotype (%) [6]: 88%
- Total Cell Count [6]: 131
- Population Apoptotic (%) [7]: 85%
- Population Fragmented Nuclei (%) [7]: 12%
- Population Healthy Nuclei (%) [7]: 6%
- Population Hoechst High Intensity Objects (%) [7]: 16%
- Population Membrane Permeable-Phenotype (%) [7]: 27%
- Population Mitochondria Different-Phenotype (%) [7]: 90%
- Population Mitotic Cells (%) [7]: 14%
- Population Normal (%) [7]: 83%
- Population Pyknosed Nuclei (%) [7]: 80%
- Population Tubulin-Different-Phenotype (%) [7]: 63%
- Total Cell Count [7]: 208
- Population Apoptotic (%) [8]: 88%
- Population Fragmented Nuclei (%) [8]: 5%
- Population Healthy Nuclei (%) [8]: 7%
- Population Hoechst High Intensity Objects (%) [8]: 9%
- Population Membrane Permeable-Phenotype (%) [8]: 0%
- Population Mitochondria Different-Phenotype (%) [8]: 85%
- Population Mitotic Cells (%) [8]: 11%
- Population Normal (%) [8]: 91%
- Population Pyknosed Nuclei (%) [8]: 86%
- Population Tubulin-Different-Phenotype (%) [8]: 71%
- Total Cell Count [8]: 200
- Population Apoptotic (%) [9]: 59%
- Population Fragmented Nuclei (%) [9]: 16%
- Population Healthy Nuclei (%) [9]: 38%
- Population Hoechst High Intensity Objects (%) [9]: 17%
- Population Membrane Permeable-Phenotype (%) [9]: 5%
- Population Mitochondria Different-Phenotype (%) [9]: 80%
- Population Mitotic Cells (%) [9]: 40%
- Population Normal (%) [9]: 82%
- Population Pyknosed Nuclei (%) [9]: 45%
- Population Tubulin-Different-Phenotype (%) [9]: 85%
- Total Cell Count [9]: 240
- Population Apoptotic (%) [10]: 29%
- Population Fragmented Nuclei (%) [10]: 10%
- Population Healthy Nuclei (%) [10]: 47%
- Population Hoechst High Intensity Objects (%) [10]: 8%
- Population Membrane Permeable-Phenotype (%) [10]: 17%
- Population Mitochondria Different-Phenotype (%) [10]: 44%
- Population Mitotic Cells (%) [10]: 70%
- Population Normal (%) [10]: 91%
- Population Pyknosed Nuclei (%) [10]: 42%
- Population Tubulin-Different-Phenotype (%) [10]: 89%
- Total Cell Count [10]: 159
- Population Apoptotic (%) [11]: 47%
- Population Fragmented Nuclei (%) [11]: 23%
- Population Healthy Nuclei (%) [11]: 4%
- Population Hoechst High Intensity Objects (%) [11]: 17%
- Population Membrane Permeable-Phenotype (%) [11]: 25%
- Population Mitochondria Different-Phenotype (%) [11]: 62%
- Population Mitotic Cells (%) [11]: 52%
- Population Normal (%) [11]: 82%
- Population Pyknosed Nuclei (%) [11]: 72%
- Population Tubulin-Different-Phenotype (%) [11]: 87%
- Total Cell Count [11]: 229
- Population Apoptotic (%) [12]: 74%
- Population Fragmented Nuclei (%) [12]: 4%
- Population Healthy Nuclei (%) [12]: 21%
- Population Hoechst High Intensity Objects (%) [12]: 13%
- Population Membrane Permeable-Phenotype (%) [12]: 8%
- Population Mitochondria Different-Phenotype (%) [12]: 78%
- Population Mitotic Cells (%) [12]: 25%
- Population Normal (%) [12]: 86%
- Population Pyknosed Nuclei (%) [12]: 73%
- Population Tubulin-Different-Phenotype (%) [12]: 67%
- Total Cell Count [12]: 199
